Reference: publication PMC13103313 (Nature Communications, 2026)

Key:
[1] = test system: zebrafish larvae; assay: ISO-induced tachycardia model in zebrafish larvae; type: in vivo; settings: 100 μM; 10 μM ISO 100 min; zebrafish larvae 3–4 dpf
[2] = test system: Na+ current in primary ventricular myocytes; assay: Voltage-gated Na+ current in rat primary ventricular myocytes; type: cell-based; settings: 10 µM; rat primary cardiomyocytes; 365 vs 480 nm
Outline: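 Ventricular myocytes from 1–2-day-old Sprague-Dawley rats, dissociated with 0.05% trypsin and 0.1% collagenase II, with fibroblasts removed by 2 h pre-plating. Cultured in DMEM with 10% FBS at 37 °C. Whole-cell voltage clamp followed the HEK293T Na+ protocol (hold −120 mV, 50 ms step to −20 mV).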

[3] = test system: zebrafish larvae; assay: Heart rate recording in zebrafish larvae; type: in vivo; settings: 10 μM
[4] = target: NaV1.5 channels (Homo sapiens, UniProt Q14524); assay: Whole-cell patch-clamp recording of NaV1.5 currents in HEK293T cells; type: cell-based; settings: HEK-293T, read-out: inhibition rate, NaV1.5 WT, 100 μM
[5] = target: NaV1.5 V405A (Homo sapiens, UniProt Q14524, V405A); assay: Whole-cell patch-clamp of NaV1.5 V405A mutant in HEK293T cells; type: cell-based; settings: HEK-293T, read-out: inhibition rate, NaV1.5 V405A
[6] = target: NaV1.5 F1760A (Homo sapiens, UniProt Q14524, F1760A); assay: Whole-cell patch-clamp of NaV1.5 F1760A mutant in HEK293T cells; type: cell-based; settings: HEK-293T, read-out: inhibition rate, NaV1.5 F1760A
Sequence of NaV1.5 F1760A (Q14524 whole entry F1760A): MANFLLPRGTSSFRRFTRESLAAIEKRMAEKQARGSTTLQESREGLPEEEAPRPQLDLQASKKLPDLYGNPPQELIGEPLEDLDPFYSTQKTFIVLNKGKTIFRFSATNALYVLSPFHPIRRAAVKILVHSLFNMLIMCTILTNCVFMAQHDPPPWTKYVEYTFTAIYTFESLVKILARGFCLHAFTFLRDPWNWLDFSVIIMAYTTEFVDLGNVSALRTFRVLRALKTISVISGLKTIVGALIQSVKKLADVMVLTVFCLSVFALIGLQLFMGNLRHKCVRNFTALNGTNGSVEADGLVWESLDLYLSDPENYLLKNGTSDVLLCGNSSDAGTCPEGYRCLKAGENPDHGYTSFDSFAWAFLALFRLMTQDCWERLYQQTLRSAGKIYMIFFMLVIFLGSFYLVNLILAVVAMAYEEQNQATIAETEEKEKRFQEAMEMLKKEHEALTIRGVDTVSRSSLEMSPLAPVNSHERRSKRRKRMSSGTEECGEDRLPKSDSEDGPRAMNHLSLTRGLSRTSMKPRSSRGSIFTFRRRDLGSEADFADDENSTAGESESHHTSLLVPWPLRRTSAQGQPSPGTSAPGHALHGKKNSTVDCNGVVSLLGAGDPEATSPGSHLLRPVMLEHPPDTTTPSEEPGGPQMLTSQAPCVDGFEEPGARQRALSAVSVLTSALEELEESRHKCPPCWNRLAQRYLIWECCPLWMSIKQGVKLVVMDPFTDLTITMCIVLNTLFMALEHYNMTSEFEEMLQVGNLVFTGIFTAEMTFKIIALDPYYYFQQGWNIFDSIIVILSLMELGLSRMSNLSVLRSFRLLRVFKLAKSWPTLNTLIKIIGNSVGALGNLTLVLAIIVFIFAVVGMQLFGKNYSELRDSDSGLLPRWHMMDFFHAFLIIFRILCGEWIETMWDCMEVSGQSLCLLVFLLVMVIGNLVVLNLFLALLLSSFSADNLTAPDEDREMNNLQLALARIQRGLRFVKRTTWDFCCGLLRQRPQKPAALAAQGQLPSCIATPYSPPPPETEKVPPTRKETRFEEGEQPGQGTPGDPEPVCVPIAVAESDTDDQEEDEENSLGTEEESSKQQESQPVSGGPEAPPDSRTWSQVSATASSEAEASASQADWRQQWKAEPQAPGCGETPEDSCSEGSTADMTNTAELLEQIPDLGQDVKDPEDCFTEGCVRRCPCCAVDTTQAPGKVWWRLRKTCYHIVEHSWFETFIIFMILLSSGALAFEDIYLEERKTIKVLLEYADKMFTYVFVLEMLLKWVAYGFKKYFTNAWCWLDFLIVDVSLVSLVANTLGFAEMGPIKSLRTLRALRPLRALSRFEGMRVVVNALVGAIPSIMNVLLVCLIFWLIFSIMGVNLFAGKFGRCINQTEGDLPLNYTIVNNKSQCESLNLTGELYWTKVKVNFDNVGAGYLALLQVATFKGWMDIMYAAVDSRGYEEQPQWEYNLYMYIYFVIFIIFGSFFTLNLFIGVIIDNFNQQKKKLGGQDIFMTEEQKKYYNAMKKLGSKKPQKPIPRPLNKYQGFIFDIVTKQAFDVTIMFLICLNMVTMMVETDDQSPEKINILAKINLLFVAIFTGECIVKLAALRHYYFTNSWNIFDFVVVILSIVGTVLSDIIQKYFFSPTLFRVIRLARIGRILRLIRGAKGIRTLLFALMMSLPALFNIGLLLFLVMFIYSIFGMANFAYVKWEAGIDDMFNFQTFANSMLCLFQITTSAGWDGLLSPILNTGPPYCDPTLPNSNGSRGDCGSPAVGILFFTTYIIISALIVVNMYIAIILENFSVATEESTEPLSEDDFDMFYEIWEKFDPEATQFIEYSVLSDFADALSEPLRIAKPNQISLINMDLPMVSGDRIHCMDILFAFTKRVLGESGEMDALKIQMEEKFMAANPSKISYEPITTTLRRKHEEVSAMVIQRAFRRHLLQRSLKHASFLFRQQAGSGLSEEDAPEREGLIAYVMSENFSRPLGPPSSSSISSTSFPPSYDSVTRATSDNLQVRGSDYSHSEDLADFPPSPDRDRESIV

Sequence of NaV1.5 channels (Q14524 whole entry): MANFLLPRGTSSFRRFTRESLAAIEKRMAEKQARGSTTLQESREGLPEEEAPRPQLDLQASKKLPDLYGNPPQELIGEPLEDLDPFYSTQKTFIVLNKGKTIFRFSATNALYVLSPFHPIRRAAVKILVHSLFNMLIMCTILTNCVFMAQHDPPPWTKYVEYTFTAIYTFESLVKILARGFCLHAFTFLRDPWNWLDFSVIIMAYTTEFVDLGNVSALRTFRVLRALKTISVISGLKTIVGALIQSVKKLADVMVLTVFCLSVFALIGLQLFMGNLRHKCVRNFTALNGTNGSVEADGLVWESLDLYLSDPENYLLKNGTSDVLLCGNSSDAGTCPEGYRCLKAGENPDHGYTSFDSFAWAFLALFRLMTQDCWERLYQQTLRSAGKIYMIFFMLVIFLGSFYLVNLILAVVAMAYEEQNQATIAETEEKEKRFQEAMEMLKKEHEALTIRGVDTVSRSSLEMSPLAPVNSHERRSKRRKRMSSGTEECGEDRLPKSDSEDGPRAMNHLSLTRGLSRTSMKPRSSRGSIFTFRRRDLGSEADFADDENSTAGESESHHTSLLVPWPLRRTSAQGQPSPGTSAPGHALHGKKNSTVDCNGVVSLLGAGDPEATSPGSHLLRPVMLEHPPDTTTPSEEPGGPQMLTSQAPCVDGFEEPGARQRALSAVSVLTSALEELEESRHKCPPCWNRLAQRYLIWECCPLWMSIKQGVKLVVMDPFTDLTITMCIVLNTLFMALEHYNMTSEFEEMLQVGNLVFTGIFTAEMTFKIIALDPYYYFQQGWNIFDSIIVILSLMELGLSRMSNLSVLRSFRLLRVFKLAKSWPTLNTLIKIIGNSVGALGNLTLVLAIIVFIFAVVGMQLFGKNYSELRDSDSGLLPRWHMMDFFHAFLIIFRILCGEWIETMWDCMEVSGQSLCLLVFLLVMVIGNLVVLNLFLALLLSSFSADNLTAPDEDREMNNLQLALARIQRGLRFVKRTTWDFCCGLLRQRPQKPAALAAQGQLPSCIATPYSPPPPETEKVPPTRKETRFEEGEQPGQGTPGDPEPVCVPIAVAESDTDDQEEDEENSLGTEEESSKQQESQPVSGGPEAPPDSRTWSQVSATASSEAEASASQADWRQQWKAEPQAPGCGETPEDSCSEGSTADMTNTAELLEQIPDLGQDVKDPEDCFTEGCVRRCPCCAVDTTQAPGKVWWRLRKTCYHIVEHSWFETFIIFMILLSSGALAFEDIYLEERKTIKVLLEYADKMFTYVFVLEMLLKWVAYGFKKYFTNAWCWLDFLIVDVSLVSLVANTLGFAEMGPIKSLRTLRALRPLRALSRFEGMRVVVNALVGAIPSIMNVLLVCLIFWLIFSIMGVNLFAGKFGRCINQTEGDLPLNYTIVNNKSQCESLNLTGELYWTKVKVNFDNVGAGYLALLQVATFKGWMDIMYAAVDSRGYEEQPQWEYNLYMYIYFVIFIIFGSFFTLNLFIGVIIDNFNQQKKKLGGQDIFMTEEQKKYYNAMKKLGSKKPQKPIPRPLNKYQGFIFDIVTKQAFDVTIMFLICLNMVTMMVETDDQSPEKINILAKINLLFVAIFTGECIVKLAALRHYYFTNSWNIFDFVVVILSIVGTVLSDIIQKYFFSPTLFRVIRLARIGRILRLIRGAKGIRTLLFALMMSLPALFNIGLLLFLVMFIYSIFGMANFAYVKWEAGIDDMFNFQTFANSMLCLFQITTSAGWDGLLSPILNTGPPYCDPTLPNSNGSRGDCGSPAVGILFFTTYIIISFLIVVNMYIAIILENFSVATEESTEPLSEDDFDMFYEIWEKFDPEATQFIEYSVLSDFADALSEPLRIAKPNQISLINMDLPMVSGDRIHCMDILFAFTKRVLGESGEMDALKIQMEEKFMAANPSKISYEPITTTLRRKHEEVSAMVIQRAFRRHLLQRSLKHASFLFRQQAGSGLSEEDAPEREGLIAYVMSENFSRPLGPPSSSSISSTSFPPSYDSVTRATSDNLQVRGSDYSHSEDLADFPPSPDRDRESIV

C=C[C@H]1C[N@@]2CC[C@H]1C[C@@H]2[C@@H](O)c1ccnc2ccc(OC)cc12 [Quinidine, quinidine]
effect on heart rate in ISO-pretreated larvae [1]: markedly attenuate heart rate
photoswitching efficacy (optical control), Na+ current [2]: 0.8 ± 0.8%
heart rate normalized to control in dark ([3]; soaking 1-[…] in the dark, zebrafish larvae 2 dpf): 90.8 ± 1.4%
heart rate normalized to control in dark ([3]; 365 nm followed by 480 nm illumination, 5 min each): 91.6 ± 1.3%
heart rate normalized to control in dark ([3]; after 365 nm illumination for 5 min): 93.9 ± 0.9%
inhibition at 100 µM [4]: 77.6 ± 3.2%
inhibition at 100 µM [5]: 51.2 ± 2.3%
inhibition at 100 µM [6]: 32.6 ± 1.8%
